Assay results as given in ChEMBL document CHEMBL2021781, “Dual targeting of histone deacetylase and topoisomerase II with novel bifunctional inhibitors” (J Med Chem, 2012).
The source made the active and inactive calls. No cut-off for these calls is given here.

Assays:
[1] = tested on: DU-145; assay: Antiproliferative activity against human DU145 cells after 72 hrs by MTS assay; assay type: functional, cell-based; conditions: DU-145, 72 h
How it was run: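 DU-145 cells passaged 24 h before dosing and exposed 72 h; compounds from 10 mM DMSO stocks; controls given media with 0.1% DMSO; 37°C, 5% CO2. Viability read by MTS assay, with Trypan Blue staining also used. IC50 from the average of two experiments, each run in triplicate.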

[2] = target: DNA topoisomerase 2-alpha (Homo sapiens) (UniProt P11388); assay: Inhibition of topoisomerase 2 in human DU145 cells assessed as stabilization of enzyme-DNA cleavage complex at 130 nM after 72 hrs by immunoblot analysis; assay type: cell-based; conditions: DU-145
How it was run: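 DU-145 cells dosed 30 min or 72 h; controls given 0.1% DMSO. 72 h samples equalized to the 30 min cell count before lysis in 1% sarkosyl. Lysates spun on a CsCl gradient at 31,000 RPM, room temperature, 12 h. Fractions holding Topo II–DNA complexes found by A260, slot-blotted onto nitrocellulose, and immunoblotted for Topo II.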

[3] = target: T1, Histone deacetylase (Homo sapiens) (UniProt Q13547+O15379+Q9UBN7+Q92769+Q9UQL6+Q8WUI4+Q9BY41+Q96DB2+P56524+Q9UKV0+Q969S8); assay: Inhibition of HDAC in human DU145 cells assessed as upregulation of p21 expression at 5 times IC50 concentration after 4 hrs by Western blot analysis relative to control; assay type: cell-based; conditions: DU-145
How it was run: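 Lysed in RIPA with protease inhibitors, cleared 14,000 RPM at 4°C. Immunoblotted, probing acetylated versus total tubulin; p21 also checked. Near-infrared detection at 700/800 nm.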

[4] = target: T1, Histone deacetylase (Homo sapiens); assay: Inhibition of HDAC in human DU145 cells assessed as histone H4 acetylation after 24 hrs by Western blot analysis; assay type: cell-based; conditions: DU-145
How it was run: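 DU-145 cells passaged 24 h before dosing, then exposed 24 h to compound in growth medium (final DMSO 0.1%); controls received 0.1% DMSO. Lysed in RIPA with protease inhibitors at 4°C, cleared at 14,000 × g. Protein quantified against BSA, boiled, transferred to nitrocellulose. Probed for acetyl-H3, acetyl-H4 and p21waf1 with actin loading control; read by near-infrared scanning at 700/800 nm.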

[5] = target: T2, Histone deacetylase 8 (Homo sapiens, UniProt Q9BY41); assay: Inhibition of HDAC8 in human HeLa cell nuclear extract using Fluor de Lys as substrate after 15 mins by fluorometric analysis
T2 sequence (Q9BY41 whole entry): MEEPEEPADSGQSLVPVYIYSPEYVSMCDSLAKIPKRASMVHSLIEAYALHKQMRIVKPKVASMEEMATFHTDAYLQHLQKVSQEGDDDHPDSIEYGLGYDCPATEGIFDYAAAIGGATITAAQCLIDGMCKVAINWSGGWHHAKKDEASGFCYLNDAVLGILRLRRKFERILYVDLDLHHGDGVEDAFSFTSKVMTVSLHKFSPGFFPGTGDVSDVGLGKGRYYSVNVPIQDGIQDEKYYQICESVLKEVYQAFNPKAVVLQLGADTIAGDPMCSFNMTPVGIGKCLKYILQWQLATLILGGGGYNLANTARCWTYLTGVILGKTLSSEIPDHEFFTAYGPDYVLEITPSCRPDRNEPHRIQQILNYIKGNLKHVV

[6] = Drug uptake in human DU145 cell cytosol at 1 uM after 4 hrs by confocal microscopic analysis; assay type: ADME, cell-based, DU-145
How it was run: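 Cells plated on glass coverslips 24 h ahead, then given fresh media with compound at 1 μM for 4 h. After a PBS wash, coverslips were mounted and intracellular distribution imaged by confocal microscopy, excitation 488 nm. Done in DU-145 cells, with A549 lung tumor cells also examined.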

DNA topoisomerase 2-alpha (Homo sapiens), sequence (P11388 whole entry): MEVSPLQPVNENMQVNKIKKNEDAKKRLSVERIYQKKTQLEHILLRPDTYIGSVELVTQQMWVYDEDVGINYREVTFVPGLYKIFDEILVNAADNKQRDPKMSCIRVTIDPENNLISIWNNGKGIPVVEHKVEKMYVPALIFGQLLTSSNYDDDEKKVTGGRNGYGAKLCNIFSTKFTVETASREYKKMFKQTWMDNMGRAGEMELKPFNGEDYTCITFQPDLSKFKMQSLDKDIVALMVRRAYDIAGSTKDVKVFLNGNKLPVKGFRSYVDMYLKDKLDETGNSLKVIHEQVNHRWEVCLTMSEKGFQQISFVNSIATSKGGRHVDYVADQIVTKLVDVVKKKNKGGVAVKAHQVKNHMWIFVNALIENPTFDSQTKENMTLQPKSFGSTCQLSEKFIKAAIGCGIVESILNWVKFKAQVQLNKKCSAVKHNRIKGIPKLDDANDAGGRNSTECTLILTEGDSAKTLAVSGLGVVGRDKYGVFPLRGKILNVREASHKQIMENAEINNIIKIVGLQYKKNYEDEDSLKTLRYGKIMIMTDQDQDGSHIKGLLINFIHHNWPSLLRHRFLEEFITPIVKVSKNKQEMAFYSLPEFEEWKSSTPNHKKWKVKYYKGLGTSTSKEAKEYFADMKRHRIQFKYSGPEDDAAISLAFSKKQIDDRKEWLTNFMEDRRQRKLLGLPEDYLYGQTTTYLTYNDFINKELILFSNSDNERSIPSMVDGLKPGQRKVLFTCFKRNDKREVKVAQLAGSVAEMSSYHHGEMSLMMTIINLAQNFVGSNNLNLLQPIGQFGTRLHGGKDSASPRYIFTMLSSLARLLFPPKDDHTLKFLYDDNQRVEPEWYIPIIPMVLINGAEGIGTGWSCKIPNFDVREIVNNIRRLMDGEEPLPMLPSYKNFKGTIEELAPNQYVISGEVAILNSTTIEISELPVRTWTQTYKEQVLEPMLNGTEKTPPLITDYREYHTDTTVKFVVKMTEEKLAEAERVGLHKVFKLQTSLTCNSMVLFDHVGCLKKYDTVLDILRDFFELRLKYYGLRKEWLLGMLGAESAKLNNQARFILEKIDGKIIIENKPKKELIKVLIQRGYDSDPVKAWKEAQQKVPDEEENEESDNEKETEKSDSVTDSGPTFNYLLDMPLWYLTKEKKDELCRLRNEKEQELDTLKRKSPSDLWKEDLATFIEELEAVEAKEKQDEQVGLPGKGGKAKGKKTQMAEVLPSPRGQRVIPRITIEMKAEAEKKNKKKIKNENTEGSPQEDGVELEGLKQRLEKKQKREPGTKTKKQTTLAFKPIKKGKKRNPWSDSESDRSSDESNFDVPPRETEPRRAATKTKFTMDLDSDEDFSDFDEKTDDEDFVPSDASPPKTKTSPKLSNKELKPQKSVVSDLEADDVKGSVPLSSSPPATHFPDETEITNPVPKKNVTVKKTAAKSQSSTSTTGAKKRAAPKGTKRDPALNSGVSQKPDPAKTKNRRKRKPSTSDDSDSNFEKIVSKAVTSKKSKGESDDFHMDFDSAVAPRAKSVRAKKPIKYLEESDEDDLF

With `COc1cccc2c1C(=O)c1c(O)c3c(c(O)c1C2=O)C[C@@](O)(C(C)=O)C[C@@H]3O[C@H]1C[C@H](NCc2ccc(NC(=O)CCCCCCC(=O)NO)cc2)[C@H](O)[C@H](C)O1` the IC50 [1] was 0.13 µM, the inhibition [2] was “Active” and the Activity [3] was “inactive”. The inhibition [4] was “Dose-dependent effect”, the IC50 [5] was 0.22 µM and the Drug uptake [6] was “Active”.
